# Assay outcomes from PubChem BioAssay.
# Rows were chosen to be rich in hits. Some 3.1% of all compounds tested hit in one or more screens of this group.
# rRNA inh HTS – selective bacterial rRNA inhibition in E. coli; E. coli WT GFP vs humanized-ribosome RFP mutants, fluorescence, 24 h; stronger effect = lower value; DMSO median 0, no signal -100; GFP signal change (wild-type ribosome), % (no concentration beside the values); 1.6% of 350,000 active;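 active = significant combined selectivity score with lowered wild-type GFP, culture density cut under 30%, mutant RFP and density less affected; inactive = any of these conditions unmet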
# F508del corr – CFTR F508del correction in bronchial cells. CFBE cells, YFP halide quenching; stimulated with forskolin plus potentiator P3; % fluorescence drop versus neutral controls. activity (quench increase), % at 7.58 µM. 0.36% of 350,000 active. AID 720511;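 active = mean added fluorescence quench of at least 8% versus neutral control, with both replicates also reaching 8%; inconclusive = only one of the mean or replicate conditions met; inactive = mean below 8% and not both replicates reaching 8%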;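 note: cells transiently co-express mutant CFTR-F508del with the halide-sensitive YFP; corrector assay measuring rescue of mutant channel to the surface after 24 h compound exposure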
# SIRT5 block – sirtuin-5 (human) deacylase inhibition. Q9NXA8. inhibition, % at 15 µM. 1.1% of 330,000 active. AID 652115. Purified SirT5, succinyl-peptide AMC, trypsin-coupled fluorescence; in the data active = inhibition above about 15%; inconclusive = no clear call, values can overlap the other calls
# Target sequence (Q9NXA8 whole entry, looked up): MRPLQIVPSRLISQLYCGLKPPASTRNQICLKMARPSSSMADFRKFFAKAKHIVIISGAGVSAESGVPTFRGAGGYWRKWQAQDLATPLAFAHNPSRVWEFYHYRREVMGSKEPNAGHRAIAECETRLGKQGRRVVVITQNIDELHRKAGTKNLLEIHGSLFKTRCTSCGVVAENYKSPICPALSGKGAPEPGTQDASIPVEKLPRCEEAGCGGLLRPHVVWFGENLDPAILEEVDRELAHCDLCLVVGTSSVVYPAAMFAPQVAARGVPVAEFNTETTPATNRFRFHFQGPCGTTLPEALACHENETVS
# S100A4 inh HTS – S100A4-myosin IIA interaction inhibition; 0.14% of 360,000 active; AID 652163; S100A4/TAMRA-MyoIIA peptide fluorescence polarization; inhibition, % at 10.7 µM; P26447;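 active = mean inhibition of at least 70% across replicates, with every replicate also reaching that level; inconclusive = mean inhibition reaches 70% but some replicates fall short; inactive = mean inhibition below 70%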
# Target sequence (P26447 whole entry, looked up): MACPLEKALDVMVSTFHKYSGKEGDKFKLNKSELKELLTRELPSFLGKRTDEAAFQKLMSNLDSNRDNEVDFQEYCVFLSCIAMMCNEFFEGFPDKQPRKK
#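 assay system = human S100A4 monomer with TAMRA-labelled myosin IIA peptide | also added = labelled myosin peptide probe, 5 nM | incubation = 5 min between mix addition and reading | control set = DMSO and TFP controls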
# ERAP1 HTS inh – inhibitors of human ERAP1 aminopeptidase | Q9NZ08 | recombinant ERAP1, Leu-AMC fluorescence, 60 min | inhibition, % at 10.7 µM | 0.15% of 340,000 active | AID 652197;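 active = mean replicate inhibition of at least 30%, or all replicates individually reaching that 30% level; inactive = mean below 30% and not every replicate reaching it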
# AID977621 – wild-type E. coli growth inhibition versus H69 humanized strain – H69 mutant RFP, wild-type GFP, cherry-pick, dose response | shares compounds with rRNA inh HTS | fluorescence, 24 h | activity change, negative = inhibition at 50 µM | 1,900 tested, under 10 active;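 active = Wild-type ribosome reporter drop at least double the humanized mutant ribosome reporter drop, growth loss under a set limit; inconclusive = no clear call, values can overlap the other calls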;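 note: wild-type GFP and H69 mutant RFP strains grown together 50/50 in each well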
# AID977628 – E. coli growth inhibition, wild-type GFP versus h24 humanized RFP strain, dose response, h24 mutant RFP vs wild-type GFP, cherry-pick; shares compounds with rRNA inh HTS; E. coli WT GFP strain growth, fluorescence, 24 h; activity change, negative = inhibition at 50 µM; 1,900 tested, under 10 active;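 active = compound lowering the normal-ribosome reporter at least twice as much as the humanized-ribosome reporter, growth loss under a set limit; inconclusive = no clear call, values can overlap the other calls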;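 note: wild-type GFP and h24 humanized RFP strains co-cultured 1 to 1 per well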
# Numbers stand for hits; i = inactive; ? = inconclusive; nt = no result shown.
SMILES,rRNA inh HTS,F508del corr,SIRT5 block,S100A4 inh HTS,ERAP1 HTS inh,AID977621,AID977628
COc1ccc(-c2nc(C3CCCCC3)no2)cc1OC,-19,i,i,i,i,i,i
COc1ccc(-c2nc3ccc(Cl)cn3c2Cc2cccc(F)c2)cc1OC,-21,i,i,i,i,?,nt
CCCCNC(=O)C1(C)CCC(=O)N1CCc1c[nH]c2ccccc12 (stereo unspecified),i,i,i,i,i,nt,nt
O=C(c1ccc2c(c1)CCN2S(=O)(=O)c1ccccc1)N1CCN(c2ccccc2)CC1,-25.5,i,i,i,i,nt,?
O=[N+]([O-])c1ccc2c(c1)S(=O)c1ccccc1-2 (stereo unspecified),-23,i,i,i,nt,i,i
O=C1CSc2ccc(S(=O)(=O)NCc3ccc(F)cc3)cc2N1,i,i,i,i,i,nt,nt
Cc1noc(C)c1S(=O)(=O)N(C)C[C@H]1Oc2ccc(NS(C)(=O)=O)cc2C(=O)N([C@H](C)CO)C[C@@H]1C,i,nt,nt,nt,nt,nt,nt
CCCN(C)C[C@H]1Oc2cc(C3=CCCC3)ccc2S(=O)(=O)N([C@H](C)CO)C[C@H]1C,i,i,nt,nt,nt,nt,nt
COc1ccc(S(=O)(=O)N(C)C[C@@H]2OCCCC[C@@H](C)Oc3ccc(NC(=O)Nc4ccc5c(c4)OCO5)cc3C(=O)N([C@@H](C)CO)C[C@H]2C)cc1,i,i,i,i,i,nt,nt
CCOc1ccc2oc(-c3ccccc3)c(C(=O)N(C)C)c2c1,-25.5,i,i,i,i,i,i
CCN(c1ccccc1)S(=O)(=O)c1ccc(OC)c(NC(=O)C2CC(=O)N(Cc3ccccc3)C2)c1 (stereo unspecified),-31.3,i,i,i,i,nt,?
COc1ccc2c3c([nH]c2c1)[C@@H](CO)N(Cc1cc(F)ccc1F)CC31CN(C)C1,i,i,i,i,i,nt,nt
COc1ccccc1NS(=O)(=O)c1cc(NC(=O)CNC(=O)c2ccccc2)ccc1C,-20,nt,i,i,i,?,nt
COc1ccc(OC)c(NC(=O)COC(=O)CCNc2ccccc2OC)c1,-20,i,i,i,i,i,i
COc1ccc(C(=O)Nc2ccc3ccccc3c2)cc1OC,i,i,i,i,i,nt,nt
COc1ccc(CN(C)C[C@@H]2OCCCC[C@H](C)Oc3ccc(NC(=O)C4CCCCC4)cc3C(=O)N([C@H](C)CO)C[C@@H]2C)cc1,i,i,i,i,i,nt,nt
O=C(CSc1ccccc1)Nc1cccc(NC(=O)c2ccco2)c1,-21,i,i,i,i,?,nt
CCC(=O)Nc1ccc2c(c1)C(=O)N(C)C[C@@H](OC)[C@H](C)CN(C(=O)c1ccc(F)cc1)[C@@H](C)CO2,i,i,i,i,i,nt,nt
O=C(O)c1cccc2c1-c1ccc([N+](=O)[O-])cc1C2=O,-19,i,nt,i,i,i,i
Cc1ccc(-n2cc(CNCCN3CCOC3=O)c(-c3ccc(F)cc3)n2)cc1,-18,i,i,i,i,i,?
O=C(Nc1cccc(Cl)c1)N1C[C@@H]2[C@H](c3ccccc31)[C@@H](CO)N2CC1CCCCC1,-56,i,nt,nt,nt,?,nt
CC(c1ccc(F)cc1)n1c(-c2ccc3ccccc3n2)n[nH]c1=S (stereo unspecified),-32,i,i,i,i,i,nt
CN1c2ccc(-c3cccc(F)c3)cc2[C@@H]2[C@@H](CCN2C(=O)c2ccc3c(c2)OCO3)[C@@H]1CO,i,i,i,i,i,nt,nt
COc1ccc(-c2csc3ncn(-c4ccc(C)cc4)c(=O)c23)cc1OC,-23,i,i,i,i,?,nt
COc1ccc(NC(=O)Nc2ccc3c(c2)C(=O)N([C@@H](C)CO)C[C@H](C)[C@H](CN(C)C(=O)Nc2ccc4c(c2)OCO4)OCCCC[C@H](C)O3)cc1,i,i,i,i,i,nt,nt
O=C(Nc1ccncc1)c1ccc(S(=O)(=O)Nc2ccccc2)cc1,-23,i,i,i,i,i,?
O=C(N[C@H]1C=C[C@H](CC(=O)N2CCCCC2)O[C@@H]1CO)c1ccccn1,i,i,i,i,i,nt,nt
O=C(C[C@@H]1CC[C@H]2[C@@H](COC[C@H](O)CN2CCC(F)(F)F)O1)NCC1CCCCC1,i,i,nt,nt,nt,nt,nt
C[C@@H]1CCCCO[C@@H](CN(C)C(=O)c2ccccc2)[C@@H](C)CN([C@@H](C)CO)C(=O)c2cc(NC(=O)Nc3ccc(F)cc3)ccc2O1,i,i,i,i,i,nt,nt
CC(=O)Nc1ccc2nc3ccccc3nc2c1,-26,i,i,i,i,i,nt
